Bioassay records (PubChem BioAssay)
Only some compounds are listed: those with a hit (about 7.9% of all), similar ones and a draw of the others.
SF1 activator: activators of human SF-1, primary screen, cell-based, CHO-K1, Gal4-SF-1 LBD, luciferase luminescence | activation, % at 10 µM | 65,000 tested, 1.9% active | AID 522, 2006 | CHO-K1 Gal4-SF-1 LBD luciferase reporter; % increase over DMSO SF-1-specific signal | Steroidogenic factor 1 (Homo sapiens), Q13285;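 active means activation above the mean activation of all tested compounds plus 3 SD, cut at about 50% in these data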
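Test system: transient Gal4-SF-1 LBD reporter, CHO-K1; Amount: 4,000 CHO-K1 cells per well; Doses: 10 µM only; Timing: compound exposure 20 h at 37 °C; Signal: luciferase light emission; Read-out basis: percent activation relative to DMSO median and mock-transfected background; Control set: DMSO negative control and −SF1 background wells; Replicates: one test per compound.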
RORa activator: activators of orphan receptor RORA, primary screen, cell-based, luminescence; Nuclear receptor ROR-alpha (Homo sapiens), P35398; activation, % at 10 µM; CHO-K1 Gal4-RORA LBD luciferase reporter; percent increase over mock-subtracted basal signal; 65,000 tested, 1.5% active;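 active means activation above the mean of all tested compounds plus 3 SD, cut at about 49% in these data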;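 further: 0% = DMSO-treated RORA cells and 100% = added signal equal to DMSO minus mock-transfected cells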
D1 mod: D1 CRE-luciferase signal change, two-sided – cell-based, HEK293 D1, dopamine EC30, D1 allosteric modulator project, primary screen | D(1A) dopamine receptor (Homo sapiens), P21728 | dopamine EC30 potentiation; actives deviate in either direction | B-score at 10 µM | 58,000 tested, 5.9% active | AID 641, 2007;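 active means luminescence count or its row- and column-corrected plate score outside the 99.7% band of the plate's sample wells, on either side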
Target sequence (P21728 whole entry, looked up): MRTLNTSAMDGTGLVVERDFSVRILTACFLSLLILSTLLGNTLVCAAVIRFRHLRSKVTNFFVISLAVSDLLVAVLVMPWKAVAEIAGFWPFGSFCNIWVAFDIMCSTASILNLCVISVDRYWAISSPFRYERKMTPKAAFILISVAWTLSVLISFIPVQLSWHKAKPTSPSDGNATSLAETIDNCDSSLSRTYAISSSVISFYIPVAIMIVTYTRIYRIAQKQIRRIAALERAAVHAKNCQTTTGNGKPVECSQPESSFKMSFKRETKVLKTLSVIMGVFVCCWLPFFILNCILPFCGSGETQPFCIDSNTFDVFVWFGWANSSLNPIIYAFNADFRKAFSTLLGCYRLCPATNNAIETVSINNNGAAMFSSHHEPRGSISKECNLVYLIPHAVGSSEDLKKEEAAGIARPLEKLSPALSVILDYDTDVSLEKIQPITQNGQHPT
HEK293 NFkB inh: inhibitors of PMA/ionomycin-induced NF-kB reporter, primary screen, antigen receptor NF-kB inhibitor project, cell-based, HEK-293 luciferase reporter, luminescence. HEK-293 NF-kB luciferase reporter. inhibition, % at 3 µM. 62,000 tested, 0.21% active;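 active means inhibition above the mean of all tested compounds plus 3 SD, cut at about 40% in these data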;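 further: 0% = stimulated DMSO wells and 100% = 10 µM reference inhibitor 5653914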
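Reagent: PMA plus ionomycin mix as NF-kB-activating stimulus. Assay system: NF-kB luciferase reporter HEK-293 cells. Technique: luminescence from luciferase substrate reagent. Incubation: 1 h compound pre-incubation, 16 h PMA/ionomycin at 37 °C. Benchmarks: DMSO only as uninhibited control, 10 µM reference inhibitor as full inhibition. Repeats: tested once.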
JNK3 blocker: JNK3 kinase activity inhibitors, primary screen, biochemical, human, purified enzyme; Mitogen-activated protein kinase 10 (Homo sapiens), P53779; HTS; inhibition, % at 8 µM; 60,000 tested, 0.61% active; in the data active means inhibition above about 17%;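 further: 0% = DMSO and 100% = reference inhibitor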
An asterisk follows results filed as active; nt = not tested or not shown.

SMILES	SF1 activator	RORa activator	D1 mod	HEK293 NFkB inh	JNK3 blocker
Cc1noc(C)c1S(=O)(=O)Nc1ccc(C(=O)N2CCN(c3ccc(Cl)cc3)CC2)cc1	-1	-60	-3.7*	25	2
COc1ccc(C(=O)NCCn2ccc3ccccc32)cc1	58*	57*	-0.13	-23	-4
COc1ccc(NC(=O)Nc2ccc3nccnc3c2)cc1	51*	57*	-1.8	-41	3
O=C(CSc1nccn1-c1ccc(Cl)cc1)NCc1ccc2c(c1)OCO2	6	-13	-0.98	9	7
CCOc1ccc(-c2nnc(-c3cccs3)o2)cc1OCC	17	53*	5*	1	4
COCCCNC(=O)c1cc2c(=O)n(C)c3ccccc3c2n1C	38	60*	0.14	2	5
Cc1cccc(-n2nnnc2SCn2nnc3ccccc3c2=O)c1	0	-11	0.04	-6	-5
Cc1ccccc1-c1noc(-c2cccs2)n1	53*	39	-0.03	2	-5
Cc1cc(=O)n2[nH]c(-c3ccc(Cl)cc3)cc2n1	36	46	nt	-17	10
CCc1nc(N)c(C#N)c(-c2ccccc2OC)c1C	3	3	-1.4	10	4
O=C(NCCn1ccc2ccccc21)c1ccc(S(=O)(=O)N2CCCCC2)cc1	3	-2	0.029	8	-2
O=c1/c(=C/c2ccccn2)sc2nc3ccccc3n12	43	44	-3.8*	-42	-2
COc1ccc(NC(=O)c2cc(C)on2)cc1OC	7	-26	0.9	11	6
Brc1[nH]nc2ccccc12	0	19	0.021	-2	nt
CCc1ccccc1-n1c(SCC(=O)Nc2ccc3c(c2)OCCO3)nc2[nH]ncc2c1=O	9	-16	-0.74	5	12
COc1ccc(OC)c(Nc2nc(N)nc(-c3cc4ccccc4o3)n2)c1	-5	11	-0.14	-12	32*
CC1=C(C)C(=O)NC(Nc2nc(C)c3cc(C)cc(C)c3n2)N1 (stereo not given)	16	-5	-3.2*	1	-6
O=C(Nc1nc2c(s1)CCCC2)c1cc2n(n1)C(C(F)(F)F)CC(C1CC1)N2 (stereo not given)	56*	118*	0.022	-37	-2
CCOC(=O)C1=C(C)Nc2nnnn2C1c1ccc(OC)c(Br)c1 (stereo not given)	13	-4	0.65	-14	3
C=C1Cn2c(nnc2-c2ccc(Cl)cc2)S1	6	-21	nt	4	1
CC(C)N=c1cc2n(-c3ccc(Cl)cc3)c3ccccc3nc-2cc1Nc1ccc(Cl)cc1	-29	14	-2.4	nt	1
COc1ccc(CNC(=O)c2ccc3nccnc3c2)cc1	-1	-1	0.62	3	4
O=C(CSc1nnc(COc2ccc3c(c2)CCCC3)o1)Nc1ccc(F)cc1	10	-12	0.01	14	4
COc1ccc(C(=O)c2c[nH]c3ccccc23)cc1	nt	nt	-2.2*	nt	nt
COC(=O)C1=C(C)N(CC2CCCO2)C(=O)C1 (stereo not given)	1	19	-0.33	12	-4
SMILES	SF1 activator	RORa activator	D1 mod	HEK293 NFkB inh	JNK3 blocker
Cc1cc(C)n(CCCNC(=O)c2ccc(S(=O)(=O)NCc3ccco3)cc2)n1	5	13	-1.3	18	-4
CC(=O)NC(C)C(c1cccs1)N1CCN(c2ccccc2)CC1 (stereo not given)	-4	0	-0.95*	4	-3
Cc1nc2ccc(Cl)cc2nc(C)/c1=N\O	52*	35	-0.51	-28	-7
O=C1c2ccccc2-c2onc3ccc(NCc4ccco4)c1c23	31	27	2.1	nt	33*
O=C(c1ccc(-c2ccccc2)cc1)N1CCCC1	11	-3	-1	18	3
C=CCc1ccccc1OCC(O)CN1CCN(c2ccc(OC)cc2)CC1 (stereo not given)	-2	-10	-2.6*	14	-4
Cc1ccc(-c2nc3cc(NC(=O)C(C)C)ccc3o2)cc1	11	20	-2.4*	-78	8
O=C(O)CC(CNS(=O)(=O)c1ccccc1)c1ccccc1 (stereo not given)	-12	14	-0.44	-2	3
CC(C)(C)c1csc(NC(=O)c2ccc(Cl)s2)n1	53*	54*	0.62	-4	-3
COc1ccc(N2CCCn3c2nc2c3c(=O)n(Cc3ccccc3F)c(=O)n2C)c(OC)c1	-16	5	-0.61	9	4
O=C(CSc1nnc2scc(-c3ccccc3)n12)c1ccc2c(c1)OCCO2	33	11	4.2	-3	-5
COC(=O)Cn1c(CN2CCOCC2)nc2c1c(=O)[nH]c(=O)n2C	5	-3	-0.13	7	6
CCN1CCN(Cc2nc(N)nc(Nc3ccc(C)c(C)c3)n2)CC1	-1	20	-0.53	3	8
CC(=O)C(C)Oc1ccc2c3c(c(=O)oc2c1)CCCCC3 (stereo not given)	54*	20	1.5	-24	6
CC(C)c1cc(C(=O)Nc2ccc3c(c2)OCO3)no1	29	20	-3.3	-38	-5
CC1CCCN(C(=O)C2c3ccccc3C(=O)N3CCc4ccccc4C23)C1 (stereo not given)	-13	-5	-0.042	18	-1
COc1ccc(-n2c(=O)c3c4c(sc3n3c(C)nnc23)CCCC4)cc1	-22	-5	-0.72	19	-7
O=C(Nc1nc2ccccc2s1)c1ccc(Cl)s1	98*	34	-3.2	-78	6
CC(C)CC(=O)Nc1ccc(-c2cn3ccsc3n2)cc1	52*	52*	-4.5*	-23	0
COc1ccc(N=CC2=C(O)CCCC2=O)cc1	52*	15	0.5	9	-1
CCOc1ccc(N2C(=O)c3ccccc3C2O)cc1 (stereo not given)	69*	11	-1.6	-17	5
CCOC(=O)C1CCN(C(=O)CN(c2ccc(OC)c(OC)c2)S(=O)(=O)c2ccccc2)CC1	-2	6	0.13	20	2
COc1cccc(CC(=O)Nc2nccs2)c1	-7	-20	1.6	11	15
O=C(NC1CCN(Cc2ccccc2)CC1)C1COc2ccccc2O1 (stereo not given)	-1	-13	-3.9*	-6	-5
O=C(Nc1ccc(NC(=O)C2CC2)nc1)c1ccco1	51*	20	-0.9	0	-7
Clc1ccc(Cl)c2sc(N3CCCC3)nc12	17	-12	0.12	-8	0
CCCCCCSc1nsc(NC(C)=O)n1	21	75*	-0.013	-23	-2
COc1ccc(N(CC(=O)Nc2cc(C)ccc2OC)S(=O)(=O)c2c(C)noc2C)cc1	54*	24	nt	6	-4
N#CCCn1nnc2ccccc21	7	11	-0.028	6	-7
Cc1ccc(Oc2ccc(NC(=O)c3ccco3)cc2)cc1	73*	46	-0.021	-10	6
